Experimental data: ChEMBL document CHEMBL1142716, “2-Hydroxy-4,6-diamino-[1,3,5]triazines: a novel class of VEGF-R2 (KDR) tyrosine kinase inhibitors” (J Med Chem, 2005)
pIC50: −log10 of the molar value.

Assays:
[1] = molecular target: T1, Vascular endothelial growth factor receptor 2 (Homo sapiens, UniProt P35968); assay: In vitro inhibition of Vascular endothelial growth factor receptor 2 at 10 uM ATP
[2] = molecular target: T1, Vascular endothelial growth factor receptor 2; assay: Inhibition of KDR-induced MAP kinase autophosphorylation assay in HUVEC cells; type: functional, cell-based
How it was run: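 Low-passage HUVECs (passage 3-12) were grown to confluence, serum-starved, treated with compound or DMSO, then stimulated with VEGF. Cells were lysed, run on SDS-PAGE and immunoblotted quantitatively with a phospho-p42/44 MAP kinase (pERK1/2) antibody. Inhibition is expressed as a percent of VEGF-stimulated phosphorylation in DMSO controls. IC50 values are the mean of three independent experiments.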

[3] = molecular target: Angiopoietin-1 receptor (Homo sapiens, UniProt Q02763); assay: Inhibition of tyrosine protein kinase receptor TIE-2
Angiopoietin-1 receptor, sequence (Q02763 whole entry): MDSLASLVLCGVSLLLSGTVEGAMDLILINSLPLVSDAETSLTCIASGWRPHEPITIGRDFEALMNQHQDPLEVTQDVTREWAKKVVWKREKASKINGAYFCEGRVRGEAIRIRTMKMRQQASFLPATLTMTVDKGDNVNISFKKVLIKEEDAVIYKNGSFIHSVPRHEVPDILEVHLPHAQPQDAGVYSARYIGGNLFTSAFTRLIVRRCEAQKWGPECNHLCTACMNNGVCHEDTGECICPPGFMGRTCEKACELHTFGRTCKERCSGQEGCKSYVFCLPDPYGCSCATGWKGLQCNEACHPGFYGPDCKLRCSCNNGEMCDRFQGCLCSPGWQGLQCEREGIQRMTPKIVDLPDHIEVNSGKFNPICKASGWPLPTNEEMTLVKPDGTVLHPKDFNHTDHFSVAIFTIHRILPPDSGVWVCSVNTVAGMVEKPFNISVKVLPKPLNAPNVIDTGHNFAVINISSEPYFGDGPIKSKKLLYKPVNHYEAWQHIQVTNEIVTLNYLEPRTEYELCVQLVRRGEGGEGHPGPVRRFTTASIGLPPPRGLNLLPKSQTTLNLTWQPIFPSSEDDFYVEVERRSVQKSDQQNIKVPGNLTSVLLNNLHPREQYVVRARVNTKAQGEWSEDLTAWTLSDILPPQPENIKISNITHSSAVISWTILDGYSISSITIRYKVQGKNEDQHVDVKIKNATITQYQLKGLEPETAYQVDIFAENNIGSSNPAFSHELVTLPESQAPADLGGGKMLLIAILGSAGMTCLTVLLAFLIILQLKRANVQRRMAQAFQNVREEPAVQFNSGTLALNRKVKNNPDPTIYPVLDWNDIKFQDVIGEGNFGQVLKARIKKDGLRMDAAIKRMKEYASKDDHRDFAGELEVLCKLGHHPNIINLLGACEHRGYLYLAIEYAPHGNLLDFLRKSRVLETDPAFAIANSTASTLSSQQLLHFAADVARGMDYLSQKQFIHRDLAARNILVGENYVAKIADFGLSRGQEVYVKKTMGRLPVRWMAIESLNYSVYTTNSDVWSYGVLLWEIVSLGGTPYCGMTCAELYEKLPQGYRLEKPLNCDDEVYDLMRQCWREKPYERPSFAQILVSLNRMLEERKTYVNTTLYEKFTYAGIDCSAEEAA

[4] = Inhibition of fibroblast growth factor receptor 1
[5] = molecular target: Macrophage colony-stimulating factor 1 receptor (Homo sapiens, UniProt P07333); assay: Inhibition of c-fms tyrosine kinase
Macrophage colony-stimulating factor 1 receptor, sequence (P07333 whole entry): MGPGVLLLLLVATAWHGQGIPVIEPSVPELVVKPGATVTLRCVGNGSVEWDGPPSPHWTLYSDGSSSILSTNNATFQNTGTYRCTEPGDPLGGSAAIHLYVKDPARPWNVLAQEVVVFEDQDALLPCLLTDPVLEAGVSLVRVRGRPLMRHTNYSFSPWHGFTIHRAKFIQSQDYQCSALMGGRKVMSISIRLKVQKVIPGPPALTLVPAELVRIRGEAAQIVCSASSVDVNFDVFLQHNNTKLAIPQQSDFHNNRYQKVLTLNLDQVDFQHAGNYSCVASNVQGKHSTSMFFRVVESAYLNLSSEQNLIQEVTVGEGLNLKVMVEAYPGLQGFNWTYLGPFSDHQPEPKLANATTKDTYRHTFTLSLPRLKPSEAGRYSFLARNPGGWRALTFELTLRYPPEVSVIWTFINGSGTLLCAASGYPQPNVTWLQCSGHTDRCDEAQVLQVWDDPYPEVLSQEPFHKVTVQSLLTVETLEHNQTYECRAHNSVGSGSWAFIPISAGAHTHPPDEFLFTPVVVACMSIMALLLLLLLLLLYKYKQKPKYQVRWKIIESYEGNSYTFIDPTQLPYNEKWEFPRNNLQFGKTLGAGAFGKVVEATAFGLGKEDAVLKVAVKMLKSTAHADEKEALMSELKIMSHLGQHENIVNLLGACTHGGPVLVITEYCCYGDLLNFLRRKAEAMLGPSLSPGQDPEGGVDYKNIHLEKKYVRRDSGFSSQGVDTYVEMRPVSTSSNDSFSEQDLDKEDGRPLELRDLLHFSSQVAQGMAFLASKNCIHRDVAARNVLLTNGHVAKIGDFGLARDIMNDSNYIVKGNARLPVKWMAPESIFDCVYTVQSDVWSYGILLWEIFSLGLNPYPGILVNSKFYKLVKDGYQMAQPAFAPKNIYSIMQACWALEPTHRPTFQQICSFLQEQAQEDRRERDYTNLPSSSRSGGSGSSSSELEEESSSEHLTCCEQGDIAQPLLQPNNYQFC

[6] = Inhibition of c-Src tyrosine kinase
[7] = molecular target: T2, Insulin receptor (Homo sapiens, UniProt P06213); assay: Inhibition of human Insulin receptor expressed in CHO cells; type: cell-based
How it was run: (§1)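 Cell-based counterscreen for growth-factor-induced p42/44 MAP kinase phosphorylation through EGFR, insulin receptor or FGFR-1. Cells were grown, treated and fixed in 96-well plates, and phosphorylation was read by phospho-specific ELISA.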

[8] = molecular target: Platelet-derived growth factor receptor (Homo sapiens, UniProt P09619+P16234); assay: Inhibition of PDGF-R2 tyrosine kinase; type: protein-complex assay
[9] = molecular target: T2, Insulin receptor; assay: Inhibition of beta IRK tyrosine kinase
[10] = molecular target: Fibroblast growth factor receptor 1 (Mus musculus, UniProt P16092); assay: Inhibition of mouse Fibroblast growth factor receptor 1 expressed in NIH 3T3 fibroblasts; how it was run: as §1
[11] = molecular target: T3, Epidermal growth factor receptor (Homo sapiens, UniProt P00533); assay: Inhibition of human Epidermal growth factor receptor expressed in A431
T3 sequence (P00533 whole entry): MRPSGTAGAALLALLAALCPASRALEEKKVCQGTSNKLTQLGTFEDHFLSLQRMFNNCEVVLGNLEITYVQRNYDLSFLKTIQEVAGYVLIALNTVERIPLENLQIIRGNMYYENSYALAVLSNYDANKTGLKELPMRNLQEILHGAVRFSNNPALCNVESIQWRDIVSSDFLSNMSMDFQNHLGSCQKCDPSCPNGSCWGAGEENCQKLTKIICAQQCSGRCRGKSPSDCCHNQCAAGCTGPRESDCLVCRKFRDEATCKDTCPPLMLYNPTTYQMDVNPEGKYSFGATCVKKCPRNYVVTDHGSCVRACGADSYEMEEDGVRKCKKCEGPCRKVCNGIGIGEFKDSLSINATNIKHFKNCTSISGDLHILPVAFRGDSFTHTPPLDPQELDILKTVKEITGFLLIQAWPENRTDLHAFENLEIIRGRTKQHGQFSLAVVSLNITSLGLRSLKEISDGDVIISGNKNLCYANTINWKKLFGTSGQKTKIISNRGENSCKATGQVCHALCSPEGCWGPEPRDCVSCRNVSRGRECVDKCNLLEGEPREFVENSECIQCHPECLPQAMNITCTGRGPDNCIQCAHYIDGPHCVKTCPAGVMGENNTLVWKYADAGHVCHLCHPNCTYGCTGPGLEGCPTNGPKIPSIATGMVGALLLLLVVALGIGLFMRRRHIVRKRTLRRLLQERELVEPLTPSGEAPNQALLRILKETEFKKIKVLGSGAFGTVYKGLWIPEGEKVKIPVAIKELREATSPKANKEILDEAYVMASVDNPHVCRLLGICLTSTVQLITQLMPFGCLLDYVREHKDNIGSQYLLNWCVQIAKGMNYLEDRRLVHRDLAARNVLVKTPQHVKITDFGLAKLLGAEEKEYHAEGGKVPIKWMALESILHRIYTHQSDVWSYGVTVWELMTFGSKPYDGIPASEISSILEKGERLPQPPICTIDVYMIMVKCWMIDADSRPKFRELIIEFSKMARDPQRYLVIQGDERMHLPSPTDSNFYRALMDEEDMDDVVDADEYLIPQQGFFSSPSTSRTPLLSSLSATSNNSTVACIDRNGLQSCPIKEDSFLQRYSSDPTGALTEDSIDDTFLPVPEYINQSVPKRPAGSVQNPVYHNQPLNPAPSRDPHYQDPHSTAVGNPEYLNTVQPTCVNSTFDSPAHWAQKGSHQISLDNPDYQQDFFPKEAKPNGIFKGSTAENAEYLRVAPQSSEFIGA
How it was run: (§2)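 Cell-based counterscreen. Cells were grown, treated with compound and fixed in wells. EGF-R-induced phosphorylation of MAP kinase was then read directly by a phosphorylation-specific ELISA.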

[12] = species: Rattus norvegicus; assay: Total tube length (arbitrary units) of aortic rings was measured by aortic ring assay in rat at 30 uM concentration of the compound; type: functional, Aorta
How it was run: (§3)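 Rings cut from rat aorta were embedded in collagen gels containing 5 ng/mL VEGF and cultured for 7 days with test compound. The total length of capillary-like sprouts growing out from each ring was measured in arbitrary units and reported with SEM.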

[13] = species: Rattus norvegicus; assay: Total tube length (arbitrary units) of aortic rings was measured by aortic ring assay in rat at 3 uM concentration of the compound; type: functional, Aorta; how it was run: as §3
[14] = species: Rattus norvegicus; assay: Total tube length (arbitrary units) of aortic rings was measured by aortic ring assay in rat at 0.3 uM concentration of the compound; type: functional, Aorta; how it was run: as §3
[15] = molecular target: T3, Epidermal growth factor receptor; assay: Inhibition of human epidermal growth factor receptor; how it was run: as §2
[16] = test system: HUVEC; assay: Inhibitory concentration against HUVEC cells; type: functional, cell-based; settings: Homo sapiens
[17] = Inhibition of Fibroblast growth factor receptor 1

T1 sequence (P35968 whole entry): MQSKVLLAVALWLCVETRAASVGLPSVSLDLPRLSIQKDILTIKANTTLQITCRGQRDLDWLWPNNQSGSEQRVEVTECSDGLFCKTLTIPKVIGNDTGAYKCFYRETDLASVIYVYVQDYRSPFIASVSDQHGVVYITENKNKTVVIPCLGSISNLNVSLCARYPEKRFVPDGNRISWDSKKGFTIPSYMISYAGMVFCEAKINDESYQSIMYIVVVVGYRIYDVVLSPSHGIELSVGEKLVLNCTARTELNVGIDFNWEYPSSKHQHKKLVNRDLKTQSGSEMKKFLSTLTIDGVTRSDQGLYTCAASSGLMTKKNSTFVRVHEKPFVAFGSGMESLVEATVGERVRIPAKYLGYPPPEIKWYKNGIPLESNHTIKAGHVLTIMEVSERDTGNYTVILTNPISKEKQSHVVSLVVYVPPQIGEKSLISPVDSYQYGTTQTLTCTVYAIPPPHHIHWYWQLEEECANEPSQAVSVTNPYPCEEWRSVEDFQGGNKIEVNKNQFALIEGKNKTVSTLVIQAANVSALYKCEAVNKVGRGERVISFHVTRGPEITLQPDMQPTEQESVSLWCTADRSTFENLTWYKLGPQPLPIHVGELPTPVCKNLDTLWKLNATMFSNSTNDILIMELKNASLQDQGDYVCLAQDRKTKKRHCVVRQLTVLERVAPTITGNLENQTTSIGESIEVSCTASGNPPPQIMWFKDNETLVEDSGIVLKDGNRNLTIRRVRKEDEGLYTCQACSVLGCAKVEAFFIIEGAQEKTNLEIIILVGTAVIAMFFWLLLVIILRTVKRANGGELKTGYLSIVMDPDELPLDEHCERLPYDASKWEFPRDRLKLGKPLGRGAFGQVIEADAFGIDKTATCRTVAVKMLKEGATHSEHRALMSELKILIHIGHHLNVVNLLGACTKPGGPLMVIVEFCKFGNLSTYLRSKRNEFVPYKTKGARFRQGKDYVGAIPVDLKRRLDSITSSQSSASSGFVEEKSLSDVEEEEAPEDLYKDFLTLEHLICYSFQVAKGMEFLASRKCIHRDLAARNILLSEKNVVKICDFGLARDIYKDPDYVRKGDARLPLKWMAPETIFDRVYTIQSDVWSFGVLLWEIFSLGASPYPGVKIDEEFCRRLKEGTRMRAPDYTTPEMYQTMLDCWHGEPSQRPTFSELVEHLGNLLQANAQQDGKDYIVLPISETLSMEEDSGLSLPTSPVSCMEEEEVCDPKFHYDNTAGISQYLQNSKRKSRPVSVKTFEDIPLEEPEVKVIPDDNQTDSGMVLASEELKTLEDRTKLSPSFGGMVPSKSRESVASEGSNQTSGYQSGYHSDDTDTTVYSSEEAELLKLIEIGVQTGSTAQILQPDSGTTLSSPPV

Row | Structure (SMILES) | pIC50 [1] | pIC50 [2] | pIC50 [3] | pIC50 [4] | pIC50 [5] | pIC50 [6] | pIC50 [7] | pIC50 [8] | pIC50 [9] | pIC50 [10] | pIC50 [11] | Activity [12] | Activity [13] | Activity [14] | pIC50 [15] | pIC50 [16] | pIC50 [17]
1 | COc1nc(Nc2ccc3ncsc3c2)nc(NC(C)(C)c2ccccc2)n1 | 5.21 | < 4.52 | – | – | – | – | – | – | – | – | – | – | – | – | – | – | –
2 | CC(C)(Nc1nc(Cl)nc(Nc2ccc3ncsc3c2)n1)c1ccccc1 | 5.26 | 5.97 | – | – | – | – | – | – | – | – | – | – | – | – | – | – | –
3 | CC(C)(Nc1nc(O)nc(Nc2ccc3[nH]cnc3c2)n1)c1ccccc1 | 6.62 | < 4.70 | – | – | – | – | – | – | – | – | – | – | – | – | – | – | –
4 | CC(C)(Nc1nc(O)nc(Nc2ccc3ncsc3c2)n1)c1ccccc1 | 7.46 | 6.40 | 6.00 | < 4.90 | < 4.90 | 5.37 | < 5.00 | 5.10 | 6.26 | < 5.00 | < 5.00 | – | – | – | – | – | –
5 | CC(C)N(Cc1ccccc1)c1nc(O)nc(Nc2ccc3ncsc3c2)n1 | 7.74 | 6.55 | 6.74 | < 4.90 | < 4.90 | < 4.90 | < 5.00 | < 4.90 | 4.96 | < 5.00 | – | 36.3 | 348 | 1503 | < 5.00 | 6.55 | –
6 | CCN(Cc1ccccc1)c1nc(O)nc(Nc2ccc3ncsc3c2)n1 | 7.31 | 6.22 | 6.40 | – | 5.37 | 5.51 | < 5.00 | 5.60 | 5.40 | < 5.00 | < 5.00 | – | – | – | – | – | < 4.90
7 | CC(C)(Nc1nc(NO)nc(Nc2ccc3ncsc3c2)n1)c1ccccc1 | 7.40 | 6.08 | 6.15 | 5.74 | 4.85 | 5.74 | < 5.00 | 5.41 | 6.38 | < 5.00 | < 5.00 | – | – | – | – | – | –
8 | CN(Cc1ccccc1)c1nc(O)nc(Nc2ccc3ncsc3c2)n1 | 6.49 | 5.62 | – | – | – | – | – | – | – | – | – | – | – | – | – | – | –
9 | Oc1nc(NCc2ccccc2)nc(Nc2ccc3ncsc3c2)n1 | 5.70 | < 4.52 | – | – | – | – | – | – | – | – | – | – | – | – | – | – | –
